How the values were obtained:
[1] = Volume of distribution at steady state in Sprague-Dawley rat at 1 mg/kg, iv administered as single dose by LC-MS/MS method; format: ADME, organism-based; conditions: in vivo, read-out: Vdss
How it was run: (§1)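 Single oral (10 mg/kg) or intravenous (1 mg/kg) dose in rats, n = 3. Jugular vein blood taken at 2, 15 and 30 min and 1, 2, 4 and 6 h. Plasma concentrations measured by LC-MS/MS.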

[2] = Cmax in Sprague-Dawley rat at 10 mg/kg, po administered as single dose by LC-MS/MS method; format: ADME, organism-based; parameters: dose 10 mg/kg, route oral; conditions: in vivo; how it was run: as §1
[3] = Tmax in Sprague-Dawley rat at 10 mg/kg, po administered as single dose by LC-MS/MS method; format: ADME, organism-based; conditions: in vivo; how it was run: as §1
[4] = Bioavailability in Sprague-Dawley rat at 10 mg/kg, po administered as single dose by LC-MS/MS method; format: ADME, organism-based; conditions: in vivo; how it was run: as §1
[5] = Plasma concentration in Sprague-Dawley rat model of distension-induced rhythmic bladder contraction at 1 mg/kg, iv measured after 15 mins; format: ADME, organism-based
[6] = Plasma concentration in Sprague-Dawley rat model of distension-induced rhythmic bladder contraction at 10 mg/kg, po measured after 3.5 hrs; format: ADME, organism-based
[7] = Drug metabolism in rat plasma assessed as hydrolyzation of methyl ester to carboxylic acid; format: ADME, cell-free

Vd [1] [L/kg] | Cmax [2] [µM] | Tmax [3] [min] | bioavailability [4] [%] | concentration at […] [5] [nM] | concentration at 3.5 h [6] [nM] | Drug metabolism [7] | SMILES
1.2 | 3.23 | 50 | 59 | 1120 | > 1000 | – | C[C@H](c1cc(F)cc(F)c1)N(C(=O)c1ccccc1)[C@@H](C(N)=O)c1ccccc1
– | – | – | – | – | – | Metabolite_Detected | COC(=O)[C@@H](c1ccccc1)N(Cc1cccc(OC)c1)C(=O)c1ccccc1

Reference: ChEMBL document CHEMBL3872272, “Synthesis and optimization of novel α-phenylglycinamides as selective TRPM8 antagonists” (Bioorg Med Chem, 2017)
